Here are results for two compounds from ChEMBL document CHEMBL1149909, “Aurocitrin and related polyketide metabolites from the wood-decay fungus Hypocrea sp. BCC 14122” (J Nat Prod, 2008).

One experiment has as its system Plasmodium falciparum. Kind of experiment: Antimalarial activity against multidrug-resistant Plasmodium falciparum K1 by microculture radioisotope technique. It counts as functional, organism-based.
For a further experiment, the system named is Vero. In words: Cytotoxicity against african green monkey Vero cells by colorimetric method. Type of experiment: cell-based. The conditions noted are these: Chlorocebus sabaeus. Summed up: (§1)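 Colorimetric cytotoxicity read-out on four cell lines: KB (oral human epidermoid carcinoma), BC (human breast cancer), NCI-H187 (human small cell lung cancer) and Vero (African green monkey kidney […]). A reference compound was run alongside.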

The nature of experiment [1]: Cytotoxicity against human BC cells by colorimetric method. It counts as functional, cell-based. Summed up: as §1
For another experiment, the system named is NCI-H187. In words: Cytotoxicity against human NCI-H187 cells by colorimetric method. Type of experiment: functional, cell-based. The gist of the method:
as §1

A further experiment deals with KB. In words: Cytotoxicity against human KB cells by colorimetric method. It counts as functional, cell-based. The gist of the method: as §1

Turning to `C[C@H]1[C@@H](O)O[C@@H]2O[C@@]3(C)CC[C@H]4[C@H](C)CC[C@@H]1[C@@]24OO3` [ARTENIMOL], the IC50 in the experiment on Plasmodium falciparum came to 4.5 nM.

`Cc1c2ccncc2c(C)c2c1[nH]c1ccccc12` [ELLIPTECINE]: the IC50 with Vero came out at 2100 nM; in experiment [1], 1200 nM; in the experiment with NCI-H187 it was 2000 nM; with KB, 2200 nM.

As a reminder, the IC50 is the concentration at which inhibition is half-maximal.
